Legend:
MT4 [1] = assay: Inhibitory concentration against nevirapine resistant human immunodeficiency virus type 1 mutant type Tyr181Cys was determined in MT-4 cells; format: functional, cell-based
Method in brief: (§1)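 Whole-cell antiviral assay in MT4 cells, a human T-cell lymphotropic virus-transformed line. Cells were infected with wild-type HIV-1 strain IIIB or with nevirapine-resistant HIV-1 carrying the Tyr181Cys RT mutation. Inhibition was read by a propidium iodide-based colorimetric assay that estimates DNA content.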

[2] = target: T1, Human immunodeficiency virus type 1 reverse transcriptase (Human immunodeficiency virus 1, UniProt Q72547); assay: Concentration required for 50% inhibition of human immunodeficiency virus type 1 reverse transcriptase Ile100
MT4 [3] = assay: Inhibitory concentration against human immunodeficiency virus type 1 was determined in MT-4 cells; format: functional, cell-based; method in brief: as §1
[4] = target: T1, Human immunodeficiency virus type 1 reverse transcriptase; assay: Concentration required for 50% inhibition of human immunodeficiency virus type 1 reverse transcriptase mutant type Cys181
[5] = target: T1, Human immunodeficiency virus type 1 reverse transcriptase; assay: Concentration required for 50% inhibition of human immunodeficiency virus type 1 reverse transcriptase mutant type Ile100
Method in brief: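 Inhibition of mutant HIV-1 RT enzyme, tested alongside wild-type RT; IC50 values are the mean of two independent experiments.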

Row | Structure (SMILES) | IC50 (MT4 [1]) [nM] | IC50 [2] [nM] | IC50 (MT4 [3]) [nM] | IC50 [4] [nM] | IC50 [5] [nM]
1 | CCCc1c(SC2CCCCC2)c2cc(Cl)ccc2[nH]c1=O | 360 | 1610 | 100 | 860 | 
2 | CCCc1c([S+]([O-])C2CCCCC2)c2cc(Cl)ccc2[nH]c1=O (stereo unspecified) | 2210 | 2380 | 240 | 1260 | 
3 | CCCc1c(OC2CCCCC2)c2cc(Cl)ccc2[nH]c1=O | 600 |  | 30 | 1130 | 1360
4 | CC(C)c1c(OC2CCCCC2)c2cc(Cl)ccc2[nH]c1=O | 710 |  | 50 | 2500 | 1960
